Screening data from PubChem BioAssay.
LANA-H2B inh – blocks KSHV LANA binding to histone H2A/H2B; Q9QR71; cell-free LANA-H2A/H2B peptide, fluorescence polarization; inhibition, % (no concentration beside the values); hit rate 0.6% among 320,000; in the data active means inhibition mostly above about 10%, no sharp cut-off; inactive means mostly below about 6.7%
T cell modulator – T cell immune modulators affecting CD8 T cell-vesicle binding; AID 2052; 2C CD8+ T cell-vesicle binding, flow cytometry; active compounds read low; response (vesicle binding), % at 7 µM; hit rate 0.068% among 330,000;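 active means response, share of CD8 T cells binding vesicles, and their 90th percentile fluorescence all below set limits, cut at about 80% in these data, passing the limit was not always enough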;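 further: values below 100% mean blocked vesicle binding to the CD8+ T cells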
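System: murine 2C transgenic CD8+ T lymphocytes; also added: QL9-loaded Drosophila micro-vesicles; times: binding 1.5 h at 37 °C; measured by: flow cytometry, PE anti-B7-1 (FL2) versus Alexa647 anti-CD8 (FL8), PFA-fixed; control set: Peptide-free naked vesicles (low) and QL9 vesicles with 0.7% DMSO vehicle (high)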
JMJD2C inh – inhibitors of human GASC-1 (JMJD2C) demethylase; Q9H3R0; GST-JMJD2C(1-420) H3K9me3 demethylation, DELFIA europium; inhibition, % at 2.35 µM; hit rate 0.069% among 330,000;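 active means more than half of a compound's replicate wells show inhibition beyond 50%, single wells judged on their own value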;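 further: signal counts dimethyl H3K9 product captured on neutravidin plate; 0% = median of DMSO wells and 100% = 0.3 times that DMSO median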
Target sequence (Q9H3R0 1-420 limits assumed): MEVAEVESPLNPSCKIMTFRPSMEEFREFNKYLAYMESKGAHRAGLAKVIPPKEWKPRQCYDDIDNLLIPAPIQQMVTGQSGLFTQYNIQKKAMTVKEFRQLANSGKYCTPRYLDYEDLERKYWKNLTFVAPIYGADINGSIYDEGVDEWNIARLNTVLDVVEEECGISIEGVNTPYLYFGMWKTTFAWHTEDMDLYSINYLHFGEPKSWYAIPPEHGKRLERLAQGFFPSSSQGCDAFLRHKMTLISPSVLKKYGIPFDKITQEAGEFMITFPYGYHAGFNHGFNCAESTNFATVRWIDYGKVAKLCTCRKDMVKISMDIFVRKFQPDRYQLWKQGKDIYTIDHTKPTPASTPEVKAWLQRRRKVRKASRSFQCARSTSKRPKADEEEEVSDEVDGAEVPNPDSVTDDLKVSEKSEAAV
HDAC3 inhib – blocks human histone deacetylase 3. inhibition, % at 8.3 µM. hit rate 0.15% among 320,000. recombinant HDAC3, fluorogenic peptide/trypsin coupled, fluorescence. O15379. AID 2718; in the data active means inhibition above about 26%, passing the limit was not always enough
Pemphigus Ab inh – human desmoglein-3 autoantibody binding inhibition; P32926; DSG3-coupled beads, scFv-anti-DSG3-GFP binding, flow cytometry; active compounds read low; binding (percent of control), % at 10 µM; hit rate 0.48% among 310,000; AID 588358;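 active means binding more than 3 SD below its plate's average and above zero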;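 further: hits lower antibody fragment binding to DSG3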
Arr AP2 block – inhibitors of human beta-arrestin and AP2 interaction | FITC-arrestin peptide / GST-AP2 beads, flow cytometry; AP2 beta2 appendage carries R879A mutation | inhibition, % at 10 µM | hit rate 0.31% among 340,000 | AID 504490;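 active means inhibition above a set limit, near 3 SD of compounds lacking own fluorescence, cut at about 54% in these data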;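 further: plate controls were DMSO wells for no effect and 5 µM unlabelled arrestin peptide for full effect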
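Assay system: GST-AP2 R879A bound to glutathione beads, E. coli-expressed; Medium: PBS with 0.05% Tween 20 and 0.1% BSA; Also added: fluorescein-tagged arrestin peptide at 50 nM final; Timing: 12 min plus 1 h, RT; Measured by: flow cytometry, FL1 (488/535 nm); Evaluation: percent drop in bead-associated FITC signal.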
Arr-AP2 CP1 – inhibitors of human beta-arrestin and AP2 interaction | hit rate 2% among 1,300 | AID 504908 | shares compounds with Arr AP2 block | inhibition, % at 10 µM | GST-AP2 beads, FITC arrestin peptide binding, flow cytometry; GST-fused beta2-adaptin appendage, R879A mutant;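 active means inhibition above a set limit, roughly 3 SD of non-fluorescent compound noise, cut at about 38% in these data; inactive means inhibition at or below that limit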;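 further: loss of bead fluorescence from 50 nM FITC arrestin peptide bound to appendage; 0% = negative control wells and 100% = excess unlabelled arrestin peptide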
GST GSH counter – disrupts GST binding to glutathione beads, arrestin-AP2 artifact | hit rate 2% among 1,300 | AID 588338 | shares compounds with Arr AP2 block | GST-fluorescein binding to GSH beads, fluorescence, counter-screen | inhibition, % at 10 µM;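 active means inhibition above 50%, about 3 SD of the inhibition seen with non-fluorescent compounds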;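 further: fluorescein maleimide labelled GST captured on 4 micron glutathione beads; higher means more loss of bead fluorescence from quenching or blocked binding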
Active calls of the source: *; i = inactive; nt = no result shown. Compounds with a hit are over-represented: about 1.6% of the library has one in this group of screens.

SMILES | LANA-H2B inh | T cell modulator | JMJD2C inh | HDAC3 inhib | Pemphigus Ab inh | Arr AP2 block | Arr-AP2 CP1 | GST GSH counter
C[C@H](CO)N1C[C@H](C)[C@@H](CN(C)C)Oc2c(NS(=O)(=O)c3cn(C)cn3)cccc2C1=O | i | 240.2 | 6.0 | -3.5 | 102.1 | 1.5 | nt | nt
CCOC(=O)Cn1cnc2sc(C(=O)OC)c(C)c2c1=O | -1.6 | 285.2 | 2.6 | 2.4 | 93.2 | -4.9 | nt | nt
COc1ccc(-c2nnn(CC(=O)Nc3ccc4c(c3)OCCO4)n2)cc1OC | 3.2 | 170.2 | -3.3 | 2.3 | nt | 60.4* | 11.0 | 2.7
Cc1ccc(-n2cc(CNCCc3cscn3)c(-c3ccc(F)cc3)n2)cc1 | -2.3 | 198.8 | 21.6 | 9.7 | 105.2 | 8.4 | nt | nt
Cc1ccc2[nH]c(=O)c(CNS(=O)(=O)c3ccccc3)c(-c3ccccc3)c2c1 | -2.3 | 359.7 | 2.1 | -1.6 | 102.5 | -2.2 | nt | nt
O=C(Nc1cnc2ccccc2c1)C1COc2ccccc2O1 (stereo not drawn) | 0.2 | 403.3 | 2.2 | -4.4 | 98.5 | 69.4* | 3.5 | 2.1
Nc1ccc2nc(CCCCCCCCc3nc4ccc(N)cc4[nH]3)[nH]c2c1 | 3.5 | 674.4 | -5.6 | 0.3 | 92.3 | 9.2 | nt | nt
O=C(NCc1cccnc1)c1cccc(S(=O)(=O)Nc2cccc(Cl)c2)c1 | 5.4 | 617.4 | 1.3 | -2.5 | 106.3 | -5.6 | nt | nt
COc1ccc(Nc2nc(N/N=C/c3ccc(N(C)C)cc3)nc(C)c2[N+](=O)[O-])cc1 | 1.7 | 0.0 | -0.7 | 1.2 | 76.4 | 102.6* | 2.8 | -0.5
O=C1c2ccccc2C(=O)N1CCCOc1ccccc1 | -5.0 | 188.9 | -4.1 | -7.2 | 116.4 | -5.2 | nt | nt
CC1Nc2ncnc(N3CCN(c4ccccn4)CC3)c2N(Cc2ccccc2)C1=O (stereo not drawn) | 0.3 | 268.2 | 2.9 | 4.2 | 106.9 | -7.4 | nt | nt
COc1ccc(NC(=O)N(C)C[C@H]2Oc3c(NC(=O)C4CC4)cccc3C(=O)N([C@H](C)CO)C[C@@H]2C)cc1 | 8.1 | 218.2 | 45.3 | -0.6 | 105.5 | 4.8 | nt | nt
CN(C)S(=O)(=O)c1cccc(NC(=O)C2CCCN(C(=O)c3ccc(Cl)cc3)C2)c1 (stereo not drawn) | nt | nt | nt | nt | 100.8 | nt | nt | nt
COc1ccc(C(C(=O)NC2CCCC2)N(CCCO)C(=O)c2snc(C(N)=O)c2N)cc1 (stereo not drawn) | -5.3 | 351.9 | -2.6 | 8.2 | 109.3 | -7.2 | nt | nt
CCCc1ccc2oc(C(=O)N3CCCC3)c(C)c2c1 | -2.4 | 308.5 | -4.6 | 3.7 | 113.5 | 6.4 | nt | nt
Nc1ccc2c(C(F)(F)F)cc(C(F)(F)F)nc2n1 | 0.4 | 177.7 | 1.6 | -88.2 | 102.0 | 55.9* | -3.4 | -6.0
O=C(O)c1cscc1-c1cccc2ccccc12 | nt | nt | nt | nt | 107.1 | nt | nt | nt
O=C(NC(=S)Nc1ccc(N2CCOCC2)cc1)c1cccs1 | 6.0 | 224.9 | 6.3 | 5.9 | 108.5 | 59.8* | -3.8 | 3.3
CCOC(=O)COc1ccc2c(C#N)c3ccccn3c2c1 | nt | nt | nt | nt | 100.0 | 56.0* | -10.6 | -1.1
O=C1CC(c2ccco2)CC2=C1C1c3ccccc3C(=O)N1c1ccccc1N2 (stereo not drawn) | 0.2 | 291.7 | 2.8 | -0.1 | 98.0 | 98.6* | 5.6 | -3.7
Cc1cc(C)cc(NC(=O)CCn2c(=S)[nH]c3ccccc3c2=O)c1 | 1.8 | 435.5 | 7.3 | 1.6 | nt | 49.9 | nt | nt
COc1ccc(-c2cnc(C(N)=O)c(=O)[nH]2)cc1 | nt | nt | nt | nt | 111.1 | nt | nt | nt
CCC(=O)Nc1c(C#N)c2nc3ccccc3nc2n1C1CCCCC1 | -0.5 | 423.4 | -2.9 | 3.0 | 101.4 | 75.1* | -2.9 | -6.8
O=C(COC(=O)c1ccc(S(=O)(=O)N2CCCCC2)cc1)NC1CCCCC1 | nt | nt | nt | nt | 102.3 | nt | nt | nt
Cc1nnc(SCCn2c(Br)nc3c2c(=O)[nH]c(=O)n3C)s1 | 3.7 | 141.9 | 7.0 | 2.5 | 100.1 | 94.8* | -10.2 | -2.7
CCN1/C(=C/c2ccc3cc(C)ccc3[n+]2CC)Sc2ccc3sccc3c21 | -5.6 | i | -3.9 | 11.2 | 12.2 | 75.1* | 42.5* | 139.7*
CCCCn1c(N)c(N(CC(C)C)C(=O)c2cc(-c3ccncc3)nc3ccccc23)c(=O)[nH]c1=O | 2.8 | 201.4 | 4.2 | 7.5 | 106.9 | -8.7 | nt | nt
COC(=O)CCc1c(C)c(C(=O)c2cc(OC)c(OC)c(OC)c2)c2ccccn12 | -2.7 | 248.6 | -5.0 | 9.4 | 95.0 | 20.0 | nt | nt
